Shown are actives, neighbours in structure and some others; about 2% of the full set was active somewhere.
ATG4B inhibitor: inhibitors of human ATG4B cysteine protease. Q9Y4P1. ATG4B cleavage of LC3-PLA2, NBD-HPC fluorescence, 1 h. inhibition, % at 8.33 µM. 0.51% of 340,000 active. AID 504462; in the data active = inhibition above about 40%
Rpn11 inh: blocks the human proteasome subunit Rpn11; O00487; human 26S proteasome, Ub4-pepOG fluorescence polarization; 20S core pre-blocked with epoxomicin; inhibition, % at 20 µM; 0.59% of 360,000 active;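 active = inhibition at 20 µM, scaled to each plate's controls, above about 33%, limit read from the data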
CSN inh: blocks human CSN-mediated cullin deneddylation | Q92905 | Purified CSN, SCF-Nedd8-OG deneddylation, fluorescence polarization | inhibition, % at 12.5 µM | 0.38% of 360,000 active;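 active = pattern-corrected inhibition above about 35%, with an unprinted fluorescence ratio check between 0.5 and 1.5, limit read from the data, passing the limit was not always enough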;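 also: 0% = enzyme with substrate and 100% = substrate without enzyme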
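Assay system: Purified human Csn5 enzyme expressed in HEK293T cells | Amount: Enzyme 0.24 nM | Measured by: Fluorescence polarization readout | Medium: Tris/NaCl/DTT buffer, pH 7.5 | Compound dosing: One concentration, 12.5 µM, 0.25% DMSO | Times: 90 min incubation of compound, enzyme and substrate at room temperature | Control set: no-enzyme wells high, enzyme-with-substrate wells low | Read-out: % inhibition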
SENP1 FRET inh: SENP1 (human) catalytic domain inhibition | Q9P0U3 | recombinant SENP1 catalytic domain, CyPet-SUMO1-YPet FRET cleavage | inhibition, % at 10 µM | 0.21% of 360,000 active | AID 624204;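 active = inhibition at least 30% at 10 µM, raw YFP signal under a set limit, fluorescence ratio 0.5 to 1.5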;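 also: 0% = enzyme with DMSO and 100% = no enzyme wells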
Target sequence (Q9P0U3 419-644 limits assumed): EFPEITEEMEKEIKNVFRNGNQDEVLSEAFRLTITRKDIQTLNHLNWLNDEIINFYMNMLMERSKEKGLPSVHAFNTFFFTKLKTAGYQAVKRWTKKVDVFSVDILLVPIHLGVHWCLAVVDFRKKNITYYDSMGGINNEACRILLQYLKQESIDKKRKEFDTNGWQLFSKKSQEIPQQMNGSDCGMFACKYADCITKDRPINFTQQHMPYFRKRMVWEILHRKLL
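Material: hSENP1 catalytic domain, recombinant; medium: Tris pH 8 with BME, BSA, NP40 and catalase; compound: single concentration of 10 µM compound, 0.5% DMSO final; technique: FRET read of cyan and yellow fluorescence; timing: 50 min enzyme reaction, room temperature, light-protected; reagent: SFCypet-SUMO1-SFYpet substrate at 25 nM; control set: no-enzyme low, enzyme-DMSO high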
TPT1 inhibitor: blocks Candida albicans tRNA 2'-phosphotransferase; inhibition, % at 5 µM; 0.81% of 300,000 active; recombinant caTPT1, FP RNA substrate dephosphorylation;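 active = inhibition above the mean of all tested compounds plus 3 SD, set per screening campaign, cut at about 24% in these data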;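 also: plate controls were DMSO alone for no effect and ferristatin control at 100 nM for full effect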
HNF4A DNA FP: change in binding of human HNF4 alpha to DNA | P41235 | HNF4a-FITC DNA binding, fluorescence polarization, 1 h | activity change, % at 10 µM | 0.3% of 360,000 active | AID 1224865; in the data active = activity change above about 30%, passing the limit was not always enough
Target sequence (P41235 whole entry, looked up): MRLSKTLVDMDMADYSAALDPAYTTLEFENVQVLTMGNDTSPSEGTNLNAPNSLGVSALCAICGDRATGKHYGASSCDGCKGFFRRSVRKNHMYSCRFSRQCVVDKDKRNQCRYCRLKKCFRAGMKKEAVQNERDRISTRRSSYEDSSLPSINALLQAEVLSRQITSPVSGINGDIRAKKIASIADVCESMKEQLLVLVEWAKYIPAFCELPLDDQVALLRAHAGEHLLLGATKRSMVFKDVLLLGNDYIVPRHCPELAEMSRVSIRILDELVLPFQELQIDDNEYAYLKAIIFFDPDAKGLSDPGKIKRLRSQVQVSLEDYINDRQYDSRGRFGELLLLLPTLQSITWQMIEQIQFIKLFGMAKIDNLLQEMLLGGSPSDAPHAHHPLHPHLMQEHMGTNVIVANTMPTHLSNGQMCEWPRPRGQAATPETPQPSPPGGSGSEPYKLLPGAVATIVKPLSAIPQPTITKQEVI
* = called active by the depositor; . = not tested or not shown.

SMILES	ATG4B inhibitor	Rpn11 inh	CSN inh	SENP1 FRET inh	TPT1 inhibitor	HNF4A DNA FP
Cc1ccsc1C(=O)N1CCCCCC1(C)C(=O)NCC(C)C (stereo not given)	.	-7.2	-6.9	1.3	.	2.6
COc1ccc(Cl)cc1C(=O)NC1CC(C)(C)NC(C)(C)C1	.	5.5	-4.8	-0.2	.	1.6
CCCCN1/C(=C/c2ccc3ccccc3[n+]2CC)Sc2ccccc21	-4.2	21.2	21.9	70.1*	.	35.4
O=C(O)C1CCCCC1C(=O)Nc1ccc(S(=O)(=O)N2CCOCC2)cc1 (stereo not given)	0.2	6.5	-8.9	2.6	.	-0.9
Cc1nc(SCC(=O)N2CC(=O)Nc3ccccc32)nc(C)c1C	0.2	1.0	8.7	-2.6	1.0	4.1
Cc1ccccc1NS(=O)(=O)c1ccc(C(=O)OCC(=O)NCC(C)C)cc1	-10.7	1.9	2.1	-1.6	-2.0	31.2*
CC1CCCN(c2c([N+](=O)[O-])cc(C(=O)O)cc2[N+](=O)[O-])C1 (stereo not given)	-4.2	0.2	-1.1	-0.2	-1.9	3.0
Cc1cc(C)n2nc(N)c(N=Nc3ccccc3)c2n1	-15.2	0.1	4.5	0.2	-1.1	-1.8
COc1cc2oc(=O)cc(CN3CCOCC3)c2cc1Cl	.	5.8	118.2*	4.0	.	0.7
CN(CC(=O)Nc1ccc(F)c(F)c1F)C(=O)c1ccc(-n2cncn2)cc1	-35.8	1.5	-5.6	-0.6	.	-1.6
COc1ccc([C@@H]2C[C@H]3[C@@H](CN2S(=O)(=O)c2ccccc2)C(=O)C[C@@H](c2ccccc2F)N3S(=O)(=O)c2ccc(C)cc2)cc1	.	8.3	0.6	0.1	.	-2.8
CCOc1cccc(/C=C(\C#N)C(=O)NC2CC2)c1	-0.5	-2.4	-1.1	0.9	-2.5	-4.5
Cc1ccc(NC(=O)CSc2ccccc2)cc1S(=O)(=O)N1CCCCC1	-1.3	0.2	0.8	-0.6	.	0.3
Cc1nc(NC(=O)c2ccccc2)sc1C1(C)CC(c2c(Cl)cccc2Cl)=NO1 (stereo not given)	37.0	9.6	3.2	0.7	.	-2.0
Cc1cccc(C(=O)NC(=S)Nc2ccc(S(=O)(=O)N(C)c3ccccc3)cc2)c1	6.5	5.4	3.9	0.9	-1.1	-2.2
CN(C)Cc1cc(O)c(CN(C)C)cc1O	-5.0	-31.4	-5.8	32.5*	-18.4	-2.3
Cc1cn([C@H]2C[C@H](O)[C@@H](CCC(=O)NCC3CCCO3)O2)c(=O)[nH]c1=O (stereo not given in full)	.	2.6	4.7	0.2	.	-0.4
Cc1ccc(C(=O)CSc2nnc(CNc3nc(-c4ccccc4)cs3)n2C)cc1	-23.9	5.6	-4.9	-1.0	3.3	114.5*
O=C1/C(=C\c2ccc(O)cc2)SC(=S)N1c1cccnc1	6.4	24.4	6.5	80.8*	11.2	16.9
Brc1ccc(CSc2nnc(-c3ccccn3)n2Cc2ccco2)cc1	50.1*	5.7	-5.6	-0.7	2.5	7.3
Cc1ccc(N2C(=O)[C@@H]3[C@H](C2=O)C2CCCN2[C@@H]3C(=O)c2ccccc2)cc1 (stereo not given in full)	-5.1	-14.9	0.2	76.5	-9.5	-1.4
N=c1c2c(n(Cc3ccc(Cl)cc3)c3c1CCC3)CCC2	6.3	-37.8	0.5	1.0	1.3	41.9*
CCCCCCn1cc(CN2CC(N(C)CC)CS2(=O)=O)nn1 (stereo not given)	.	.	-6.2	1.1	.	-0.5
COc1ccc(-c2cc(=O)oc3c(C)c(OCC(=O)Nc4cccnc4)ccc23)cc1	-1.9	15.9	89.6*	-0.8	-1.8	17.8
CC(=O)NC(=S)NNC(=O)C(c1ccccc1)c1ccccc1	0.4	2.2	77.5*	0.2	-2.2	3.2
SMILES	ATG4B inhibitor	Rpn11 inh	CSN inh	SENP1 FRET inh	TPT1 inhibitor	HNF4A DNA FP
CN(C)CCN1C(=O)c2cccc3cc([N+](=O)[O-])cc(c23)C1=O	1.1	-59.2	-7.6	60.1*	.	-32.0
O=c1cc(-c2cccc(Br)c2)nc(-c2ccccc2F)o1	45.8*	0.8	-7.8	2.0	-2.4	-1.3
CCCCn1c(NS(=O)(=O)c2ccccc2)c(S(=O)(=O)c2ccc(C)cc2)c2nc3ccccc3nc21	75.3*	29.1	57.5*	-24.9	-1.5	-0.5
Cc1ccc(Cn2c(=N)n(CC(=O)c3ccc([N+](=O)[O-])cc3)c3ccccc32)cc1	-1.4	.	42.5*	22.4	1.9	63.6*
COc1cc([N+](=O)[O-])cc(/C=N/NC(=O)c2cc(C)nc3ccccc23)c1O	7.8	24.9	8.1	40.4*	18.3	3.6
COc1ccc2oc(=O)c(C(=O)Nc3ccccc3O)cc2c1	-4.9	2.5	2.3	3.4	2.2	4.4
COC(=O)c1c(-c2ccc(C)cc2)csc1NC(=O)c1c(-c2ccccc2)noc1C	.	.	.	.	-0.2	.
CCC(C)N1CNc2c(c(=O)[nH]c(=S)n2-c2cccc(C)c2)C1 (stereo not given)	-4.1	-1.5	0.9	-16.3	4.7	4.9
Nc1nc(NCC(=O)O)nc(NC2CCCCC2)c1[N+](=O)[O-]	3.7	-1.6	1.4	3.1	.	46.0*
C#CCOCCOCCOCCNc1nc(N2CCN(C(=O)C([C@@H](C)O)n3cc([C@@H](N)CCCCN)nn3)CC2)nc(N2CCN(C(=O)[C@H](CCCN=C(N)N)n3cc(C(N)[C@@H](C)CC)nn3)CC2)n1 (stereo not given in full)	9.9	5.0	16.2	0.5	.	61.1*
COC(=O)[C@]12CCCCC=C1N(Cc1ccccc1)C(=O)[C@H](CC(=O)NCc1ccc(OC)c(OC)c1)C2	.	.	-6.2	1.5	.	0.3
CC(C)(C)NC(=O)C(c1ccc(C(F)(F)F)cc1)n1c(=O)c(-c2ccco2)nc2ccccc21 (stereo not given)	.	.	26.8	-28.0	.	42.4*
Cc1ccc(S(=O)(=O)N2C[C@H]3C(=O)C[C@@H](c4cccc(Cl)c4)N(S(=O)(=O)c4ccc(C)cc4)[C@H]3C[C@H]2c2ccccc2)cc1	.	2.8	2.4	-2.7	.	7.0
Cc1cc(C)nc(SCc2nnc(SCC(=O)Nc3nc(-c4ccccc4)cs3)n2C)n1	-22.7	-9.6	17.4	0.4	-2.9	-1.4
C=CC(C)(O)CCCC(C)CCCC(C)CCCC(C)C (stereo not given)	3.7	-0.9	1.6	-0.7	.	-2.5
O=C(NC1CCCC1)C(c1ccncc1)N(Cc1ccccc1F)C(=O)c1csnn1 (stereo not given)	-13.5	8.2	-5.6	-1.8	1.9	4.0
C=CCn1c(SCC(=O)NC2CC2)nnc1C1CC1	4.0	-5.1	4.2	1.4	1.4	-3.7
CCCCn1c(NC(=O)c2ccco2)c(S(=O)(=O)c2ccc(C)cc2)c2nc3ccccc3nc21	-3.2	.	54.1*	-25.1	.	68.1*
Cc1ccc(NC(=O)CN2CCN(S(=O)(=O)c3ccc4c(c3)OCCO4)CC2)c(C)c1	.	5.2	-2.4	0.8	.	-0.3
CCN(CC)CCN(Cc1cc2cc3c(cc2[nH]c1=O)OCO3)C(=S)NCc1ccco1	8.7	5.5	35.1*	1.5	-3.8	-0.9
CN(C)c1ccc(-c2cc([C@H]3[C@@H]4C=CCC[C@@]4(C)C(=O)N3Cc3ccccc3)ccc2F)cc1	-1.1	5.6	-3.4	47.8*	0.6	1.4
CCOc1ccc2c(c1)S/C(=C\c1cccs1)C(=O)N2	-4.5	30.2	39.5*	-3.5	11.0	7.9
